This is a sample that favours compounds with a hit; in the whole collection about 1.8% have one here.
APOBEC3G inh – APOBEC3G DNA deaminase inhibitors, primary screen, biochemical, fluorescence, single-stranded DNA substrate, uHTS. 330,000 tested, 0.28% active. DNA dC->dU-editing enzyme APOBEC-3G (Homo sapiens), Q9HC16. inhibition, % at 20 µM. recombinant A3G, ssDNA deamination FAM/TAMRA fluorescence;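 active means inhibition of at least 40% at 20 µM, with no more than 30% in the related APOBEC3A deaminase screen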;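 further: plate controls were DMSO wells with A3G for no effect and wells lacking A3G enzyme for full effect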
A3A deaminase – APOBEC3A ssDNA deaminase inhibitors, primary screen, selectivity assay for APOBEC3G inhibitor project, biochemical, FAM/TAMRA oligo cleavage fluorescence. DNA dC->dU-editing enzyme APOBEC-3A (Homo sapiens), P31941. recombinant A3A, FAM/TAMRA ssDNA deamination fluorescence. inhibition, % at 20 µM. 330,000 tested, 0.41% active. AID 493011, 2011;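 active means at least 40% inhibition at 20 µM here, with at most 30% in a related deaminase screen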;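 further: plate controls were A3A with DMSO for no effect and wells lacking A3A enzyme for full effect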
PHOSPHO1 block – PubChem AID 1565; inhibition, % at 13.3 µM; recombinant PHOSPHO1, absorbance phosphatase assay; 290,000 tested, 1.1% active; in the data active means inhibition above about 60%
Target sequence (Q8TCT1 whole entry, looked up): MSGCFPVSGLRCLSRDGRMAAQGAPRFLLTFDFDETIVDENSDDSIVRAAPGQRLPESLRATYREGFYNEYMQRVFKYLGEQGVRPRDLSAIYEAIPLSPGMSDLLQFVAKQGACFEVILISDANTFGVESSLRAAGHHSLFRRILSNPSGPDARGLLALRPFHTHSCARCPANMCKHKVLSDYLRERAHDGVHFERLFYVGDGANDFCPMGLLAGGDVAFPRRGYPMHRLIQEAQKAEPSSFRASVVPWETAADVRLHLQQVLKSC
pCIP destab – p/CIP-EGFP fusion destabilizers, primary screen, fluorescence, F442A cells; Q05BA5; 16 h; decrease of EGFP signal, % at 10 µM; 290,000 tested, 0.01% active; AID 1984, 2009;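 active means EGFP signal decrease of at least 30% at 10 µM or well 3 SD below plate mean, unless failing retest; inactive means the rest, including hits failing retest or dose response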
Tb MetRS inh – T. brucei MetRS inhibitors, primary screen, biochemical, luminescence | AID 624268, 2012 | purified T. brucei MetRS, ATP depletion, Kinase-Glo luminescence | methionyl-tRNA synthetase (Trypanosoma brucei brucei) | 360,000 tested, 0.4% active | inhibition, % at 11.9 µM;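 active means inhibition above a per-plate cutoff of the control wells' mean inhibition plus 3 SD, cut at about 5.5% in these data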;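 further: 0% = DMSO wells median and 100% = median of wells with control inhibitor compound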
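Assay system: T. brucei methionyl-tRNA synthetase, purified | Medium: HEPES buffer with MgCl2, KCl, DTT, spermine, BSA, pyrophosphatase | Compound: 11.9 µM single point | Incubation: 15 min enzyme-compound preincubation, 2 h reaction, 10 min detection, 25 °C | Measured by: Kinase-Glo luciferase luminescence reporting remaining unconsumed ATP | Measure: % inhibition normalized to control-well medians | Replication: Singlicate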
* hit, by the source's call.

For COc1ccccc1NC(=O)Cn1cnc2c(nnn2-c2ccc(C)cc2)c1=O the results were APOBEC3G inh -12.0, A3A deaminase -0.7, PHOSPHO1 block 33.9, pCIP destab -5.6 and Tb MetRS inh -0.9.
Screening Cc1ccccc1-c1nc(CS(=O)(=O)CC(=O)N2CCN(C)CC2)c(C)o1 returned APOBEC3G inh 0.3, A3A deaminase -1.7, PHOSPHO1 block 34.4, pCIP destab -2.0 and Tb MetRS inh 0.3.
CCc1ccc(/C(C)=N/NS(=O)(=O)c2ccc(OC)cc2)s1 was read as APOBEC3G inh 6.3, A3A deaminase 4.8, pCIP destab -3.4 and Tb MetRS inh -0.1.
Screening C=CCn1c(COc2ccc(F)cc2)nnc1SCC(=O)NC1CC1 returned APOBEC3G inh -3.9, A3A deaminase 0.4 and Tb MetRS inh -0.5.
Screening Cc1csc(SCC(=O)c2ccc(S(=O)(=O)N3CCOCC3)cc2)n1 returned APOBEC3G inh -4.1, A3A deaminase -2.1, PHOSPHO1 block 77.8*, pCIP destab 8.5 and Tb MetRS inh -1.3.
Screening CCN(C(=O)c1coc(=O)c(Br)c1)c1ccc2c(c1)OCO2 returned APOBEC3G inh 1.8, A3A deaminase -0.7, PHOSPHO1 block 73.5*, pCIP destab -30.2 and Tb MetRS inh -0.6.
`O=C(NNC(=O)c1cc(Cl)ccc1O)c1cccc(S(=O)(=O)N2CCOCC2)c1` gave APOBEC3G inh -12.0, A3A deaminase -4.7 and Tb MetRS inh -0.2.
For CN1CCC(N(CCc2ccccc2)C(=O)CCC(=O)O)CC1 the results were APOBEC3G inh -0.6, A3A deaminase -6.5, PHOSPHO1 block 18.7, pCIP destab -1.3 and Tb MetRS inh 0.0.
`O=C(CSc1ccc2ccccc2c1)Nc1ncccn1` gave APOBEC3G inh -10.1, A3A deaminase -3.7, PHOSPHO1 block 6.1, pCIP destab 1.5 and Tb MetRS inh 0.9.
O=C(COC(=O)Cn1cnc2ccccc21)Nc1cccc([N+](=O)[O-])c1 was read as APOBEC3G inh -5.0, A3A deaminase -1.2, PHOSPHO1 block 15.5, pCIP destab 2.2 and Tb MetRS inh 0.1.
`c1ccc(-c2cnnc(SCc3cn4cccnc4n3)n2)cc1` gave APOBEC3G inh -1.0, A3A deaminase 7.0, PHOSPHO1 block 75.9*, pCIP destab 5.3 and Tb MetRS inh 0.1.
COc1ccc(OCc2nn3c(Cn4cnc5ccccc54)nnc3s2)cc1 was read as APOBEC3G inh 7.9, A3A deaminase -2.2, PHOSPHO1 block 81.0*, pCIP destab -11.4 and Tb MetRS inh -0.1.
For Cc1noc(C)c1S(=O)(=O)NC(=O)C1(C)CCN1C(=O)CC(c1ccccc1)c1ccccc1 (stereo not given) the results were Tb MetRS inh -0.3.
`O=C1/C(=C\c2ccco2)CCC/C1=C\c1ccco1` gave APOBEC3G inh -3.7, A3A deaminase 87.4*, PHOSPHO1 block -9.3, pCIP destab 11.7 and Tb MetRS inh 0.1.
For CCNC(=S)NNC(=O)C(c1ccccc1)c1ccccc1 the results were APOBEC3G inh -0.2, A3A deaminase -5.1, PHOSPHO1 block -112.6, pCIP destab 1.8 and Tb MetRS inh -0.6.
O=C(ONc1ccc(N=NC(=O)c2ccccc2O)cc1)c1ccccc1 was read as APOBEC3G inh -2.2, A3A deaminase 2.1, PHOSPHO1 block 83.1*, pCIP destab 6.4 and Tb MetRS inh -0.6.
Screening Cc1ccc(SCC2(O)CCN(C(=O)c3ccc(Cl)cc3)CC2)cc1 returned APOBEC3G inh 12.1, A3A deaminase 7.7, PHOSPHO1 block 62.0*, pCIP destab 4.3 and Tb MetRS inh -1.5.
For O=C(c1ccc2c(=O)n(Cc3ccco3)c(=S)[nH]c2c1)N1CCN(Cc2ccccc2)CC1 the results were APOBEC3G inh -5.3, A3A deaminase -2.7, PHOSPHO1 block 39.3, pCIP destab 2.2 and Tb MetRS inh 0.0.
